In ChEMBL document CHEMBL4364327, “Discovery of benzimidazole analogs as a novel interleukin-5 inhibitors” (Eur J Med Chem, 2019):

Test system: not listed separately
Experiment: Cytotoxicity against human HCC1395BL cells assessed as inhibition of cell viability at 30 uM measured after 48 hrs by MTT assay
Type: cell-based
Conditions: read-out: INH
How it was run: (§1)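 HCC1395 BL or NCI-BL1184 normal B lymphoblasts were cultured in RPMI-1640 or IMDM with 10% FBS at 37 °C and 5% CO₂, with serum but no IL-5. Cells were exposed to compound for 48 h, then to 0.5 mg/mL MTT for a further 3 h. Values are the mean ± SD of three independent measurements.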

Compound	cytotoxicity at 48 h, 30 µM
OCC(CC1CCCCC1)NCc1nc2c(OCC3CCCCC3)cccc2[nH]1 (stereo unspecified)	12.5%
CCC(CO)NCc1nc2c(OCC3CCCCC3)cccc2[nH]1 (stereo unspecified)	7.5%

Target: T1, Interleukin-5 receptor subunit alpha (Mus musculus) (UniProt P21183)
T1 sequence (whole entry): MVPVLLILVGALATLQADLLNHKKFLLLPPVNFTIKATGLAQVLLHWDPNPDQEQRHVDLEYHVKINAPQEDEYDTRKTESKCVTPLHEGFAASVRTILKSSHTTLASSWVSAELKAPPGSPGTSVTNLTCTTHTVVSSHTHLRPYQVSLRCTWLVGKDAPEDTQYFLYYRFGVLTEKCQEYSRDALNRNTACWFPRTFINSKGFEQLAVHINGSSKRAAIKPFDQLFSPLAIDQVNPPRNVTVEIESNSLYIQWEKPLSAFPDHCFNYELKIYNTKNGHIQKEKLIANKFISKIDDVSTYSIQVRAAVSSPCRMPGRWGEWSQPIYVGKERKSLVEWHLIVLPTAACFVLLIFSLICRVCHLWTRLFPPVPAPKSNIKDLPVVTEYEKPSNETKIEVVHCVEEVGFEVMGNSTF
Experiment: Inhibition of IL-5 receptor in mouse pro-B Y16 cells assessed as decrease in mIL-5 dependent cell proliferation at 50 uM after 48 hrs in presence of 3 units/ml mIL-5 by WST-1 assay relative to control
Type: cell-based
Conditions: not given

Compound	inhibition
O=c1c(-c2ccc(O[C@@H]3O[C@H](CO)[C@@H](O)[C@H](O)[C@H]3O)cc2)coc2cc(O)cc(O)c12	79.1%
CCCC1O[C@@H]2C[C@H]3[C@@H]4CCC5=CC(=O)C=C[C@]5(C)[C@H]4[C@@H](O)C[C@]3(C)[C@]2(C(=O)CO)O1 (stereo partly specified)	70.2%

Target: T1, Interleukin-5 receptor subunit alpha (Mus musculus)
Experiment: Inhibition of IL-5 receptor in mouse pro-B Y16 cells assessed as decrease in mIL-5 dependent cell proliferation at 30 uM after 48 hrs in presence of 3 units/ml mIL-5 by WST-1 assay relative to control
Type: cell-based
Conditions: not given
How it was run: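 Y16 murine early B-cell line was maintained in RPMI-1640 with 8% FBS and 3 units/mL mIL-5. Cells were washed twice in Hanks', resuspended without IL-5 (viability >95%), and plated at 1 × 10⁴ cells per well. A 3 units/mL mIL-5 solution and sample were added. Control wells received medium in place of sample; blank wells received medium in place of mIL-5. After 48 h at 37 °C, WST-1 was added for 2–4 h and A450 was read.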

Compound	inhibition
OCCC(NCc1nc2c(OCC3CCCCC3)cccc2[nH]1)c1ccccc1 (stereo unspecified)	64.7%
OCCN(Cc1nc2c(OCC3CCCCC3)cccc2[nH]1)C1CCCCC1	24%
OCCCCNCc1nc2c(OCC3CCCCC3)cccc2[nH]1	44.3%
CC(C)N(CCO)Cc1nc2c(OCC3CCCCC3)cccc2[nH]1	10%
OCC(Cc1ccccc1)NCc1nc2c(OCC3CCCCC3)cccc2[nH]1 (stereo unspecified)	81%
OCCN(Cc1ccc(Cl)cc1)Cc1nc2c(OCC3CCCCC3)cccc2[nH]1	96%
CCCC(CO)NCc1nc2c(OCC3CCCCC3)cccc2[nH]1 (stereo unspecified)	73.3%
OCCNCc1nc2c(OCC3CCCCC3)cccc2[nH]1	63.3%
CN(CCO)Cc1nc2c(OCC3CCCCC3)cccc2[nH]1	42%
COc1ccc(NCc2nc3c(OCC4CCCCC4)cccc3[nH]2)cc1	20.3%
CCCN(CCO)Cc1nc2c(OCC3CCCCC3)cccc2[nH]1	63%
OCC(CC1CCCCC1)NCc1nc2c(OCC3CCCCC3)cccc2[nH]1 (stereo unspecified)	94.7%
CC(C)(CO)NCc1nc2c(OCC3CCCCC3)cccc2[nH]1	54.7%
c1ccc(CNCc2nc3c(OCC4CCCCC4)cccc3[nH]2)cc1	49.3%
OCCN(Cc1ccccc1)Cc1nc2c(OCC3CCCCC3)cccc2[nH]1	62.3%
c1ccc(NCc2nc3c(OCC4CCCCC4)cccc3[nH]2)cc1	25%
OCC(NCc1nc2c(OCC3CCCCC3)cccc2[nH]1)c1ccccc1 (stereo unspecified)	77.7%
CCN(CCO)Cc1nc2c(OCC3CCCCC3)cccc2[nH]1	34.7%
OCCN(Cc1nc2c(OCC3CCCCC3)cccc2[nH]1)CC1CCCCC1	76.7%
OCCCCCNCc1nc2c(OCC3CCCCC3)cccc2[nH]1	23.7%
CCC(CO)NCc1nc2c(OCC3CCCCC3)cccc2[nH]1 (stereo unspecified)	94.3%
OCCN(Cc1ccncc1)Cc1nc2c(OCC3CCCCC3)cccc2[nH]1	43.3%
COc1ccc(CNCc2nc3c(OCC4CCCCC4)cccc3[nH]2)cc1	43.3%
OCCCNCc1nc2c(OCC3CCCCC3)cccc2[nH]1	52.7%
COc1ccc(CN(CCO)Cc2nc3c(OCC4CCCCC4)cccc3[nH]2)cc1	73.3%

Test system: not listed separately
Experiment: Cytotoxicity against human NCI-BL1184 cells assessed as inhibition of cell viability at 30 uM measured after 48 hrs by MTT assay
Type: cell-based
Conditions: read-out: INH
How it was run: as §1

Compound	cytotoxicity at 48 h, 30 µM
OCC(CC1CCCCC1)NCc1nc2c(OCC3CCCCC3)cccc2[nH]1 (stereo unspecified)	9.8%
CCC(CO)NCc1nc2c(OCC3CCCCC3)cccc2[nH]1 (stereo unspecified)	10.2%
